A short description of data set [1]: melting temperature; fluorescence melt of hairpins on a sequencing array, two-state fit, raised by 9.35 °C to match UV melts. The note with it: sodium 0.088 M. In short, it runs like this: (§1)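 Cy3 signals were normalised both to pre-quench Cy3 and to control constructs. They came from library hairpins carrying annealed Cy3 and quencher oligos on a sequenced MiSeq flow cell, imaged in 50 mM Na-HEPES pH 8.0, 25 mM NaCl, in 2.5 °C steps up to 60 °C. Bootstrapped two-state fits gave melting temperature and folding enthalpy, and four replicates were combined by inverse variance. Fitted temperatures were then raised by 9.35 °C to match UV melts.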

The nature of data set [2]: folding enthalpy; higher = less favourable; fluorescence melt of hairpins on a sequencing array, two-state fit. To be noted: sodium 0.088 M. In short, it runs like this:
as §1

As to GCTTGCGGAAACGCAGGC ((.((((....)))).)), the Tm in data set [1] worked out at 62.8 °C. Also, the folding enthalpy in data set [2] is -35.1 kcal/mol.
The matching figures for GCTTGGCGAAAGCACAGC (((..((....))..))): 42.2 °C and -18.2 kcal/mol.
With GCTTGGCGAAAGCATAGC (((..((....))..))), in data set [1], the Tm stood at 46.2 °C. Besides, the folding enthalpy in data set [2] is -20.3 kcal/mol.
As for GCTTGGCGAAAGCCAGC (((.(((....)))))), the Tm in data set [1] turned out to be 59 °C. In data set [2], the folding enthalpy was -14.3 kcal/mol.
The matching figures for GCTTGGCGAAAGCCGCGC ((..(((....)))..)): 57.6 °C and -15.6 kcal/mol.
Consider GCTTGGCGAAAGCCTCGC ((..(((....)))..)), for which, in data set [1], the Tm was 41.8 °C. The folding enthalpy in data set [2] was -17.4 kcal/mol.
The matching figures for GCTTGGCGAAAGCCTGGC ((..(((....)))..)): 52.3 °C and -17.4 kcal/mol.
For GCTTGGCGAAAGCTAAGC ((((.((....)).)))), in that order: 64.7 °C and -30 kcal/mol.
Take GCTTGGGGAAACTCAAGC (((((.(....).))))): the Tm in data set [1] is 51.3 °C. In data set [2], the folding enthalpy was -35.8 kcal/mol.
For GCTTGGTCGAAAGACAGC (((..(((....)))))), in that order: 43.2 °C and -14.8 kcal/mol.
For GCTTGTCGAAAGACAGC (((.(((....)))))), in that order: 52.9 °C and -19.9 kcal/mol.
For GCTTGTGGAAACACAGGC ((.((((....)))).)), in that order: 52 °C and -27.2 kcal/mol.
GCTTGTGGAAACATAAGC ((((.((....)).)))): the Tm in data set [1] came to 46.8 °C. For the same sequence, in data set [2], the folding enthalpy is -29.9 kcal/mol.
The matching figures for GCTTTATCGAAAGATAGC (((..(((....)))))): 31.6 °C and -12.2 kcal/mol.
With GCTTTCCGAAAGGACAGC (((.(((....))).))), in data set [1], the Tm came out at 49.9 °C. Besides, the folding enthalpy in data set [2] is -35.7 kcal/mol.
For GCTTTCGAAAGAAAGAGC ((((((....)))..))), in that order: 43.5 °C and -19.7 kcal/mol.
For GCTTTCGAAAGAAAGC ((((((....)))))), in that order: 65.1 °C and -42.3 kcal/mol.
GCTTTCGAAAGAAATAGC ((((((....)))..))): in data set [1], the Tm came to 36.8 °C. Also, the folding enthalpy in data set [2] was -20 kcal/mol.
The matching figures for GCTTTCGAAAGAATGAGC ((((((....)))..))): 31.9 °C and -14.8 kcal/mol.
For GCTTTCGAAAGAATTAGC ((((((....)))..))), in that order: 30.5 °C and -15.1 kcal/mol.
The matching figures for GCTTTGAAAAAAGC (((((....))))): 47.4 °C and -21.3 kcal/mol.
For GCTTTGCGAAAGCAAGGC ((.((((....)))).)), the Tm in data set [1] was determined as 62.1 °C. Further, the folding enthalpy in data set [2] was -21.3 kcal/mol.
For GCTTTGCGAAAGCATAGC (((.(((....))).))), in that order: 53.2 °C and -47.2 kcal/mol.
The matching figures for GCTTTGCGAAAGCCATGC ((.(.((....)).).)): 31.3 °C and -11.6 kcal/mol.
The matching figures for GCTTTGCGAAAGCTAAGC ((((.((....)).)))): 62.7 °C and -28.8 kcal/mol.
For the sequence GCTTTGCGAAAGCTCAGC (((..((....))..))), the Tm in data set [1] turned out to be 44.3 °C. Also, the folding enthalpy in data set [2] is -14.4 kcal/mol.
The matching figures for GCTTTGCGAAAGCTGAGC (((..((....))..))): 56.8 °C and -15.2 kcal/mol.
For GCTTTGGGAAACCAAAGC (((((((....))))))), in that order: 65 °C and -47.1 kcal/mol.
The matching figures for GCTTTGGGAAACCAGAGC (((.(((....))).))): 48 °C and -27 kcal/mol.
On to GCTTTTGGAAACGAAAGC (((((.(....).))))), for which the Tm in data set [1] turned out to be 47.2 °C. The folding enthalpy in data set [2] is -39 kcal/mol.
For GGAAAACGAAAGTTATCC (((.(((....))).))), in that order: 37 °C and -29.6 kcal/mol.
For GGAAAACGAAAGTTGTCC (((.(((....))).))), in that order: 44.6 °C and -26.1 kcal/mol.
The matching figures for GGAAAATCGAAAGATTCC (((..(((....)))))): 29.1 °C and -7.3 kcal/mol.
For the sequence GGAAACCGAAAGGTCTCC (((.(((....))).))), the Tm in data set [1] amounted to 44.8 °C. In addition, in data set [2], the folding enthalpy was -27.5 kcal/mol.
The matching figures for GGAAACCGAAAGGTTCC (((.(((....)))))): 51.9 °C and -18.8 kcal/mol.
On to GGAAACGAAAGTTCCTCC ((((((....)))..))), for which, in data set [1], the Tm came out at 44.1 °C. Also, the folding enthalpy in data set [2] is -18.3 kcal/mol.

The record behind these values is the array DNA melting data of Ke et al. (doi:10.1101/2024.01.08.574731).
